pEC50: −log10 of the molar value. The source made the active and inactive calls.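 Rule for the calls: active = half-maximal effective dose for blocking growth of human endothelial cells at most 100 µM; inactive = the rest.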

The assay deals with HUVEC proliferation, viability ATP luminescence. The assay is described as follows: HUVEC proliferation inhibition, dose response, cell-based, ATP luminescence (AID 822).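 Note: cells exposed to compound for 72 h before the ATP read.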 A digest of the protocol: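 Assay system: HUVEC primary endothelial cells, low passage (≤12); amount: 1250 HUVEC cells seeded per well; buffer or medium: EBM plus 2% FBS; read-out: percent viability relative to median untreated cell signal, EC50 via four-parameter fit; signal: luminescent ATP measurement with CellTiter-Glo reagent; schedule: 72 h exposure, 37 °C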
By pEC50 is commonly meant −log10 of the EC50, conventionally taken in molar units. For `COc1cc(N=c2ssnc2Cl)c(OC)cc1Cl`, the pEC50 is 4.68.
Turning to `COc1ccc(Cl)cc1N1CCN(CCNC(=O)Nc2ccccc2C)CC1`, the pEC50 is 5.23.
For the molecule `Cc1ccc(C(=O)Nc2ncc(Cc3ccccc3)s2)o1`, the pEC50 was 6.15.
For `COc1cc(OC)cc(C(=O)Nc2ccc(-c3nc4ccccc4o3)cc2)c1`, the pEC50 is 5.17.
Turning to `CC1CC(C)(C)CC2(C1)NC(=S)N(c1ccccc1)N2` (centres undefined), the negative-log EC50 (pEC50) was 4.91.
On the same count and under the same terms, the result for `C/C(CC1CC2=C(CC1(C)C)C(C)(C)CCC2)=N\NC(N)=S` (centres undefined) reads 5.31; that for `Cc1ccsc1/C=C/C1=Cc2c(sc(NC(=O)CSc3n[nH]c(N)n3)c2C#N)C(C)(C)C1`, 4.75; that for `Cc1ccc(S(=O)(=O)c2c(C)nn(C(C)(C)C)c2OC(=O)c2cccs2)cc1`, 5.05.
Turning to `O=C1CC(c2ccco2)Cc2nc(Nc3nc(-c4ccccc4)c4ccccc4n3)ncc21` (centres undefined), the pEC50 was 5.13.
As to `Cc1ccc(NC(=O)c2cc(NC(=O)c3ccco3)ccc2N2CCCCC2)cc1`, the pEC50 was 4.75.
Same read-out and setting: the result for `CCOc1ccccc1-n1c(CN2CCN(C(=O)c3ccco3)CC2)nc2ccccc2c1=O` reads 4.91; that for `Oc1c(I)cc(Cl)c2cccnc12`, 5.71.
On the same count and under the same terms, the value for `CN1CCN(S(=O)(=O)c2ccc(NC(=O)Nc3cccc(Cl)c3)cc2)CC1` was 5.16; that for `O=C1CSC(=S)N1Cc1cccnc1` was 4.72; that for `O=C(Nc1nnc(-c2ccc3c(c2)OCCO3)o1)c1ccc(Cc2ccccc2)cc1` was 5.32.
A word on the EC50: it is the concentration that produces a half-maximal response. As to `CC(C)CNC(=O)c1coc(=O)c(Br)c1`, the EC50 is > 10 µM (inactive).
With `COC(=O)C1=C(O)/C(=C\c2ccc(CNC(=O)C(=O)Nc3ccc(C)cc3)o2)N=C1C`, the pEC50 was 4.71.
With `O=c1[nH]c(Nc2nc3ccccc3o2)nc2c1CCCC2`, the pEC50 was 4.76.
Regarding `Cn1c(=O)n(C)c2cc(C(=O)Nc3ccc4c(c3)OCO4)ccc21`, the pEC50 is 4.94.
As for `Clc1ccc(COC(Cn2ccnc2)c2ccc(Cl)cc2Cl)cc1` (centres undefined), the negative-log EC50 (pEC50) is 5.20.
On the same count and under the same terms, the value for `Cc1ccc(-c2nnc(SCC(=O)Nc3ccccc3F)o2)cc1` was 4.72; that for `CCCSc1nc2c(cnn2-c2ccc(C)cc2)c(=O)[nH]1` was 5.29; that for `Cc1ccccc1NC(=O)CSC(N)=O` was 4.72.
As for `Cc1ccc2nc(NC(=O)CSc3ncnc4c3oc3ccccc34)sc2c1`, the pEC50 is 5.24.
On the same count and under the same terms, the result for `N=c1c2c(ncn1CCN1CCOCC1)Oc1ccc3ccccc3c1C2c1ccccc1` (centres undefined) reads 4.92.
With `COC(=O)CCS(=O)(=O)c1nc(-c2ccccc2)cc(C(F)(F)F)n1`, the pEC50 was 5.01.
The same measure, in the same setting: the value for `Cc1ccccc1-n1ncc2c([N+](=O)[O-])cc([N+](=O)[O-])cc21` was 5.03; that for `COC(=O)C1=C(C)N=c2s/c(=C3\C(=O)Nc4ccccc43)c(=O)n2C1c1ccccc1` (centres undefined) was 5.20.
Still for that read-out and setting: the result for `CC1CC(C)CN(S(=O)(=O)c2ccc(C(=O)Nc3nnc(-c4cccs4)o3)cc2)C1` (centres undefined) reads 5.52; that for `Cn1cc(SCC(=O)Nc2nc3ccccc3s2)c2ccccc21`, 5.20.
Consider `N=c1c2c(-c3ccccc3)c(-c3ccccc3)oc2ncn1CCCN1CCOCC1`, for which the pEC50 is 4.87.
As to `O=C(Nc1ccc(Cl)c(Cl)c1)C1=Cc2ccccc2OC1`, the pEC50 is 5.10.
On to `Nc1nc(NC(=O)c2cccc(S(=O)(=O)N3CCCCCC3)c2)nc(-c2ccccc2)n1`, for which the pEC50 is 4.89.
Regarding `COc1cc2nc(N3CCN(C(=O)c4ccco4)CC3)nc(N)c2cc1OC`, the pEC50 is 4.95.
Same read-out and setting: the value for `CCC(C)NC(=O)c1c(N)n(/N=C/c2ccccn2)c2nc3ccccc3nc12` (centres undefined) was 5.03.
On the same count and under the same terms, the result for `CCC(C)[C@@H](NC(=O)OC(C)(C)C)c1nnc(S(=O)(=O)Cc2cccc(C)c2)o1` (some centres undefined) reads 4.71; that for `CCc1ccc2c(c1)/C(=C/C(=O)c1cccs1)C(=O)N2`, 5.15.
On the same count and under the same terms, the result for `CCc1nc(SCC(=O)Nc2ccc3c(c2)OCCO3)c2oc3ccccc3c2n1` reads 5.02.
Regarding `CCOC(=O)c1cnc(-n2nc(C)cc2C)nc1NCCc1ccccc1`, the pEC50 was 4.90.
Still for that read-out and setting: the value for `CCCCc1nc2sc3c(SCC(=O)NCc4ccco4)ncnc3c2c2c1CCC2` was 4.87.
For the molecule `COc1ccc2cc3cc(C(=O)Nc4ccc5c(c4)OCO5)oc3nc2c1`, the pEC50 is 5.33.
Turning to `COCCCn1[nH]c2c3c(ccc2c1=O)C(=O)c1ccccc1C3=O`, the pEC50 was 5.33.
`CCn1cc(C(=O)NCc2ccc3c(c2)OCO3)c(=O)c2cc(F)c(N3CCN(C(=O)c4ccco4)CC3)cc21`: the pEC50 was 4.98.
Consider `CCOC(=O)c1ccc(NC(=O)CCc2nc(-c3ccc(C)cc3)no2)cc1`, for which the pEC50 is 4.78.
With `Cc1cc(NC(=O)COC(=O)C(Nc2ccc(C(F)(F)F)cc2Cl)C(C)C)no1` (centres undefined), the pEC50 was 4.92.
Regarding `CCCCCCOC(=O)C(C#N)c1nc2ccccc2nc1N1CCN(CC)CC1` (centres undefined), the pEC50 was 5.09.
On the same count and under the same terms, the value for `CC1=C(C(=O)OC2CCCCCCC2)C(c2cc3c(cc2Br)OCO3)CC(=O)N1` (centres undefined) was 5.16.
Same read-out and setting: the value for `CC(C)CC[n+]1ccn(C2=C([O-])c3ccccc3C(=O)/C2=N\S(=O)(=O)c2ccccc2)c1` was 5.27; that for `Cc1ccc(C)c(N2CCN(CCCNC(=O)Cn3cc4c(n3)CCC(C)C4)CC2)c1` (centres undefined) was 5.02; that for `OC(C#Cc1ccccn1)c1cccs1` (centres undefined) was 5.37.
Still for that read-out and setting: the value for `CCOC(=O)c1c(NC(=O)CCl)sc(C(=O)N(CC)CC)c1C` was 4.91; that for `O=C(Nc1cccc(-c2nnc(-c3ccccc3)o2)c1)c1ccc(Br)o1` was 5.00.
With `Cc1ccc(C2Oc3ccccc3C3=C2C(c2cccs2)n2ncnc2N3)cc1` (centres undefined), the pEC50 is 4.87.
On the same count and under the same terms, the result for `Cc1cccc(C)c1OCC(=O)N=Nc1c(O)[nH]c2ccc(Br)cc12` reads 5.15.
`Cc1ccc2[nH]c(=O)c(C3C(C#N)=C(N)Oc4c3ccc3cccnc43)cc2c1` (centres undefined): the pEC50 was 5.02.
On the same count and under the same terms, the result for `COc1ccccc1-c1nnc2n1N=C(c1ccc(O)c(O)c1)CS2` reads 6.07.
Same read-out and setting: the result for `C=CCc1ccc(OCC(O)CN2CCC(Cc3ccccc3)CC2)c(OC)c1` (centres undefined) reads 5.01; that for `COc1ccc(Cl)c(N2CCN(CCCNC(=O)Nc3ccc(C)cc3)CC2)c1`, 4.91; that for `c1ccc(-c2nc(N3CCCCCC3)c3ccccc3n2)nc1`, 5.81.
Turning to `COc1ccc2c(c1)c1nc3ccccc3nc1n2CC(=O)OC(C)C`, the pEC50 is 4.95.
On the same count and under the same terms, the value for `Cc1ccccc1NS(=O)(=O)c1ccc(N2CCCC2=O)cc1` was 4.71.
Turning to `CC(=O)Nc1ccc(S(=O)(=O)NC2=C(N3CCN(Cc4ccccc4)CC3)C(=O)c3ccccc3C2=O)cc1`, the pEC50 was 5.17.
Consider `COc1cc(/C=C/c2ccc3cccc(OC)c3n2)c(OC(C)=O)c([N+](=O)[O-])c1`, for which the pEC50 is 5.20.
In the case of `O=C1C=C(c2ccc(Cl)cc2)C(=O)N1Nc1ccccc1`, the pEC50 was 4.97.
On to `Cc1ccc2c(C)ccc(O)c2n1`, for which the negative logarithm of the EC50 (pEC50) is 5.13.
Same read-out and setting: the result for `Cc1ccc2c(c1)c1c(n2CC(O)Cn2c(C)nc3ccccc32)/C(=N\O)CCC1` (centres undefined) reads 5.05; that for `COc1ccc(NC(=O)/C(Cl)=C(/Cl)S(=O)(=O)Cc2ccccc2)cn1`, 5.35.
On to `Cc1nc(Nc2ccc3c(c2)OCCO3)c2nnn(Cc3ccccc3Cl)c2n1`, for which the pEC50 was 5.15.
The same measure, in the same setting: the value for `O=c1/c(=C/c2ccco2)sc2n1CN(c1cccc(Br)c1)CN=2` was 4.80.
As for `CCN(CC)CCn1c2ccccc2c2cnc(N)c(C#N)c21`, the pEC50 was 4.82.
Turning to `OCCNc1nc2ccccc2n1-c1ncnc2sc3c(c12)CCC3`, the pEC50 was 4.94.
On the same count and under the same terms, the result for `COc1ccc(N/N=C2/CCCCC2=O)cc1` reads 5.45; that for `Cc1ccc2c(c1)c1c(n2CC(O)Cn2c(C)nc3ccccc32)CCCC1` (centres undefined), 4.97; that for `O=Cc1ccc(Sc2nnc(-c3ccccc3)o2)c([N+](=O)[O-])c1`, 4.94.
The same measure, in the same setting: the result for `Cc1cc(N2CCCCC2)nc2ccc(NC(=O)c3ccc(Br)o3)cc12` reads 4.77; that for `O=C(CN1CCCC1)Nc1ccc(-c2nc3cc(NC(=O)CN4CCCC4)ccc3o2)cc1`, 4.72; that for `Cc1ccc(S(=O)(=O)c2c(C)nn(C(C)(C)C)c2OC(=O)c2ccc(Br)o2)cc1`, 5.34.
On the same count and under the same terms, the result for `CN(c1ccccc1)S(=O)(=O)c1ccc(C(=O)Nc2nnc(-c3ccc(F)cc3)o2)cc1` reads 5.76; that for `N#Cc1nc(-c2ccc(OCc3ccccc3)cc2)oc1NCCCn1ccnc1`, 5.23.
Take `CCc1cc(-c2n[nH]c(C)c2Oc2ccc(C(C)C)cc2)c(O)cc1O`: the pEC50 is 5.20.
Same read-out and setting: the value for `Cc1ccc(C(=O)c2c(C)oc3c2C(=O)C(=O)c2ccccc2-3)cc1` was 4.70.
Still for that read-out and setting: the result for `Cc1cc(/C=N/n2cnnc2)c(C)n1-c1ccc(OCc2ccc(Cl)cc2Cl)cc1` reads 5.36.
Turning to `CCOC(=O)COc1ccc(S(=O)(=O)NCCC2=CCCCC2)cc1`, the pEC50 is 4.92.
For the molecule `Cc1nn(-c2ccc(Cl)cc2)c2sc(C(=O)N3CCN(c4ccccn4)CC3)cc12`, the pEC50 was 4.72.
Same read-out and setting: the result for `CCCCCCn1c(C)nc2c(c1=O)c1nc3ccccc3nc1n2/N=C/c1ccco1` reads 4.84; that for `CC(C)(C)C1CC=C2C(C#N)=C(N)C(C#N)(C#N)C(c3cccs3)C2C1` (centres undefined), 4.91.
Take `Cc1cccc(CS(=O)(=O)c2nnc([C@H](Cc3ccccc3)NC(=O)OC(C)(C)C)o2)c1`: the pEC50 was 5.00.
Take `CCC(CC)COC(=O)C(C#N)c1nc2ccccc2nc1N1CCN(CC)CC1` (centres undefined): the pEC50 was 4.99.
`CCCCCCn1c(O)c(C=NC2CCCCC2N)c(=O)[nH]c1=O` (centres undefined): the pEC50 is 5.04.
On the same count and under the same terms, the value for `C=C(C)COc1ccc(-c2n[nH]c(C)c2-c2ccccc2OC)c(O)c1` was 4.88; that for `Cc1nn(Cc2c(Cl)cccc2Cl)c(C)c1NC(=O)c1cc(C(C)C)on1` was 4.87; that for `N=c1c2c(-c3ccccc3)c(-c3ccccc3)n(Cc3ccco3)c2ncn1Cc1ccco1` was 5.74.
Still for that read-out and setting: the value for `COc1ccc(CN=C(C)c2c(C(F)(F)F)[nH]n(-c3nc4ccccc4s3)c2=O)cc1` was 5.23.
`Cn1nc(C(C)(C)C)cc1C(=O)NCc1ccc(N2CCCC2=O)cc1`: the negative-log EC50 (pEC50) was 4.80.
